These results are taken from ChEMBL document CHEMBL4007436, “Synthesis of Novel Synthetic Vitamin K Analogues Prepared by Introduction of a Heteroatom and a Phenyl Group That Induce Highly Selective Neuronal Differentiation of Neuronal Progenitor Cells” (2017).

Calls of active or inactive are those of the source. No cut-off for these calls is given here.

Assay [1] concerns Neuronal progenitor cell. Briefly: Induction of neuronal differentiation in C57BL/6J mouse neuronal progenitor cells assessed as increase in Map2/beta actin mRNA level at 1 uM treated for every second day for 4 days by RT-PCR analysis relative to control. In kind it is functional, cell-based. The method in brief: (§1)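 C57BL/6J E14 mouse cerebral neural stem cells were cultured 24 h after seeding. They were then treated with 1 µM analogue or ethanol control for 4 days, dosed every second day. mRNA was extracted, and Map2, Gfap and β-actin were quantified by real-time PCR. Map2/β-actin or Gfap/β-actin ratios were normalized to the EtOH control (set at 1.0). Values are means of three independent experiments; significance by Dunnett's t-test.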

The subject of assay [2] is Neuronal progenitor cell. Briefly: Induction of neuronal differentiation in C57BL/6J mouse neuronal progenitor cells assessed as expression of Gfap at 1 uM treated for every second day for 4 days measured after 48 hrs by DAPI-staining based immunofluorescence method. In kind it is functional. The method in brief: (§2)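 Neural stem cells taken from embryonic day 14 cerebrum of C57BL/6J mice, dispersed with trypsin/DNase I at 37 °C, seeded and grown 1 day at 37 °C, 5% CO2. Medium replaced with 10% FCS DMEM (low glucose) containing 1 µM analogue; ethanol at 0.1% as control. After 48 h, cells permeabilized with 0.2% Triton X-100. Staining used anti-Map2 (CF594, red) and anti-Gfap (CF488A, green), each overnight at 4 °C, with DAPI nuclei, then fluorescence microscopy.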

In assay [3] the test system is Neuronal progenitor cell. Briefly: Induction of neuronal differentiation in C57BL/6J mouse neuronal progenitor cells assessed as increase in relative ratio of Map2/Gfap mRNA level at 1 uM treated for every second day for 4 days by RT-PCR analysis relative to control. Format: functional, cell-based. The method in brief:
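E14 C57BL/6J mouse cerebral neural progenitor cells were treated with 1 µM analogue or ethanol every second day for 4 days. Map2 and Gfap mRNA (each relative to β-actin) were measured by real-time PCR. The Map2/Gfap ratio was calculated and normalized to the EtOH control (set at 1.0).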

Assay [4] concerns Neuronal progenitor cell. Briefly: Induction of neuronal differentiation in C57BL/6J mouse neuronal progenitor cells assessed as expression of Map2 at 1 uM treated for every second day for 4 days measured after 48 hrs by DAPI-staining based immunofluorescence method. In kind it is functional. In short, it runs like this: as §2
A short description of assay [5]: Induction of neuronal differentiation in C57BL/6J mouse neuronal progenitor cells assessed as fold increase in Map2/beta-actin mRNA level at 1 uM treated for every second day for 4 days by RT-PCR analysis relative to control. In kind it is functional, Neuronal progenitor cell. The method in brief: as §1
Assay [6] has as its system Neuronal progenitor cell. The assay can be described thus: Induction of neuronal differentiation in C57BL/6J mouse neuronal progenitor cells assessed as increase in Gfap/beta-actin mRNA level at 1 uM treated for every second day for 4 days by RT-PCR analysis relative to control. In kind it is functional, cell-based. In short, it runs like this:
as §1

As for `CC1=C(C/C=C(\C)CC/C=C(\C)CC/C=C(\C)COc2cccc(C)c2)C(=O)c2ccccc2C1=O`, the result in the assay on Neuronal progenitor cell [1], in the assay on Neuronal progenitor cell [3] and in the assay on Neuronal progenitor cell [4] was Active. Moreover, the result with Neuronal progenitor cell [2] was inactive.
On to `CC1=C(C/C=C(\C)CC/C=C(\C)CNc2ccc(F)cc2)C(=O)c2ccccc2C1=O`, for which the fold change (FC) in assay [5] is > 2. Also, the result in the assay on Neuronal progenitor cell [2] was inactive. In addition, the outcome in the assay with Neuronal progenitor cell [3] and with Neuronal progenitor cell [4] was Active.
Regarding `CC1=C(C/C=C(\C)CC/C=C(\C)CC/C=C(\C)COc2ccccc2)C(=O)c2ccccc2C1=O`, the outcome in the assay with Neuronal progenitor cell [1] was Active.
Consider `CC1=C(C/C=C(\C)CC/C=C(\C)CNc2ccccc2)C(=O)c2ccccc2C1=O`, for which the outcome in the assay on Neuronal progenitor cell [1] was Active.
With `CC(C)=CCC/C(C)=C/CC/C(C)=C/CC/C(C)=C/CC1=C(C)C(=O)c2ccccc2C1=O` [MENATETRENONE], in assay [5], the “fold change (FC)” value is on record as >2. Also, the outcome in the assay on Neuronal progenitor cell [2], in the assay on Neuronal progenitor cell [4] and with Neuronal progenitor cell [6] was Active.
